Measurements taken from ChEMBL document CHEMBL1123007, “New antiarrhythmic agents. N-aryl-8-pyrrolizidinealkanamides” (J Med Chem, 1985).
The source made the active and inactive calls. No cut-off for these calls is given here.

Key:
[1] = Potency of the drug was evaluated by comparison with Lidocain; potency = ED50 of Lidocaine /ED50 of compound; assay type: functional
[2] = Ratio of LD50 to ED50 evaluated for its antiarrhythmic potency; assay type: functional, Heart
[3] = system: Mus musculus; experiment: Antiarrhythmic activity evaluated in mouse after subcutaneous administration; assay type: functional; conditions: Heart, sc
Procedure, shortened: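 Male DDY mice (18-22 g), groups of 10, dosed s.c. at 0.1 mL/10 g body weight, three to four doses per compound. ED50 (dose protecting 50% from fibrillation) by Litchfield-Wilcoxon, with 95% confidence limits.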

[4] = Potency of the drug was evaluated by comparison with Lidocain; potency = ED50 of Lidocaine /ED50 of compound.; assay type: functional
[5] = Acute toxicity was determined in mice; assay type: organism-based; conditions: mouse, in vivo
[6] = system: Mus musculus; experiment: Antiarrhythmic activity evaluated in mouse after subcutaneous administration; No effect; assay type: functional, organism-based; conditions: Heart

SMILES | Ratio [2] | Potency [4] | further results
Nc1ccccc1NC(=O)CC12CCCN1CCC2 | 6.33 |  | Potency [1]: 0.9; ED50 [3]: 100 mg/kg
Cc1cccc(NC(=O)CC23CCCN2CCC3)c1C | 7.33 | 0.56 | 
Nc1ccc(NC(=O)CC23CCCN2CCC3)cc1 |  |  | LD50 [5]: 12 mg/kg
Cc1ccc(C)c(NC(=O)CC23CCCN2CCC3)c1 | 5.56 | 0.5 | 
Cc1ccccc1NC(=O)CC12CCCN1CCC2 |  |  | ED40 [3]: 100 mg/kg
COc1ccccc1NC(=O)CC12CCCN1CCC2 |  |  | ED40 [3]: 100 mg/kg
O=C(CC12CCCN1CCC2)Nc1ccccc1Cl |  |  | ED20 [3]: 100 mg/kg
Cc1cc(C)c(NC(=O)CC23CCCN2CCC3)c(C)c1 | 9.09 | 1.22 | 
CCN(CC)CC(=O)Nc1c(C)cccc1C [LIDOCAINE] |  | 1 | ED50 [3]: 29 mg/kg
O=C(CC12CCCN1CCC2)Nc1ccccc1Br | 7.54 | 0.76 | 
CCc1cccc(CC)c1NC(=O)CC12CCCN1CCC2 | 9.93 | 1.41 | 
Cc1ccc(NC(=O)CC23CCCN2CCC3)cc1 |  |  | ED20 [3]: 100 mg/kg
Cc1cccc(C)c1NC(=O)C12CCCN1CCC2 |  |  | ED20 [3]: 100 mg/kg; LD50 [5]: 603 mg/kg
Cc1cccc(C)c1NC(=O)CC12CCCN1CCC2 |  | 1.51 | 
O=C(CC12CCCN1CCC2)Nc1c(Cl)cccc1Cl |  |  | ED20 [3]: 100 mg/kg
Cc1ccc(NC(=O)CC23CCCN2CCC3)cc1C | 7.36 | 0.47 | 
COc1ccc(OC)c(NC(=O)CC23CCCN2CCC3)c1 | 2.26 | 0.44 | 
COc1ccc(NC(=O)CC23CCCN2CCC3)cc1 | 4.8 | 0.6 | 
COc1cccc(NC(=O)CC23CCCN2CCC3)c1 |  |  | ED40 [3]: 100 mg/kg
O=C(CC12CCCN1CCC2)Nc1ccccc1 |  |  | ED50 [6]: inactive
Cc1cc(C)cc(NC(=O)CC23CCCN2CCC3)c1 | 6.83 | 0.69 | 
